# Active and inactive are the calls of the source.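 Rule for the calls, unless noted: active = viability at or below 30% in both replicate assays; inconclusive = viability at or below 30% in just one of the two assays; inactive = the rest.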
# Tests used:
# [1] = reducers of endogenous Her2 protein level, primary screen, SKBR3 breast tumor cells, AlphaScreen, ATP viability (AID 461;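 active = Her2 level under about 52% in both replicate screens, with viability over 70% of control, limit read from the data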;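 for Her2 level: lower value means less Her2 protein in the cells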;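 for viability: percent of carrier control wells set as 100% viability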); settings: 18-24 h, measured here: SKBR3 viability, ATP luminescence, at 10 µM
# [2] = target: Receptor tyrosine-protein kinase erbB-2 (Homo sapiens) (UniProt P04626); experiment: as above; settings: 18-24 h, at 10 µM, stronger effect = lower value
# Sequence of Receptor tyrosine-protein kinase erbB-2 (Homo sapiens) (P04626 whole entry, looked up): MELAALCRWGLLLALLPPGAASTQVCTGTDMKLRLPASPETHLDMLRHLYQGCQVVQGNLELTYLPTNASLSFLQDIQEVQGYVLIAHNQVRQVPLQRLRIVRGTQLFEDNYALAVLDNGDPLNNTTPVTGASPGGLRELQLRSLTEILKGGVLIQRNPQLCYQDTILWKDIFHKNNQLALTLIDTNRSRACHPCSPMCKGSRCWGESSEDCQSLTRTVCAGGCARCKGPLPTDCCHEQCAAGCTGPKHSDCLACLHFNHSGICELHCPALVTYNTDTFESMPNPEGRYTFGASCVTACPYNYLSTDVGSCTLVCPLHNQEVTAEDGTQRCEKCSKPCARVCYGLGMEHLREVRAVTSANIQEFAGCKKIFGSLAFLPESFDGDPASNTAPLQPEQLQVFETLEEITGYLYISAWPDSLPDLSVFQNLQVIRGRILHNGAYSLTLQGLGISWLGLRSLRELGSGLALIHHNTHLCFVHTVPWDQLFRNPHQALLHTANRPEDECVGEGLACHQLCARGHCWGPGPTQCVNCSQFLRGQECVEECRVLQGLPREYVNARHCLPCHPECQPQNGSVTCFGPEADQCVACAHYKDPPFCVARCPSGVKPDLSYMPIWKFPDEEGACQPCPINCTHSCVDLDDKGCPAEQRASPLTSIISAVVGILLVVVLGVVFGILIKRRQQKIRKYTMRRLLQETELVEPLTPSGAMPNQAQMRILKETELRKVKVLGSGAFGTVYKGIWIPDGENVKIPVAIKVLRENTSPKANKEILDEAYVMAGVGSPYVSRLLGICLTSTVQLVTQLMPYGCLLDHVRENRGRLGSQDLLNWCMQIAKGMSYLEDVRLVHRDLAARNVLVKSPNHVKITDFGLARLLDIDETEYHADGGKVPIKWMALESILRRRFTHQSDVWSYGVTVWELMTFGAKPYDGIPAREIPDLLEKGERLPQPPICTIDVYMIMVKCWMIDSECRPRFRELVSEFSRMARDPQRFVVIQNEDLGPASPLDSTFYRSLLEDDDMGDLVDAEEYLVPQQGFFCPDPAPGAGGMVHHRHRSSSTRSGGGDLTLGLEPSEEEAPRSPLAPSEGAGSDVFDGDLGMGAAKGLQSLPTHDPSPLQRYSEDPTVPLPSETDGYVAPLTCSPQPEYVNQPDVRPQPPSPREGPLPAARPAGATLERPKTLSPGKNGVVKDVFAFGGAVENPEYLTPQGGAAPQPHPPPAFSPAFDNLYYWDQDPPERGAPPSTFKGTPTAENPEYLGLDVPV
# [3] = SK-BR-3 cell growth inhibitors, pilot screen, 24 h, human (AID 572;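 active = viability at or below 10% of carrier control in both of two separate runs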;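 note: compound exposure lasted between 18 and 24 h rather than exactly 24 h; 100% = carrier-treated control wells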); settings: SK-BR-3 viability, CellTiter-Glo luminescence, at 10 µM, stronger effect = lower value
# [4] = HUVEC growth inhibition – cell-based, human, primary screen (AID 575); settings: HUVEC proliferation, CellTiter-Glo luminescence, 72 h; at 10 µM; stronger effect = lower value;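 note: 100% = median of untreated cell wells with 0.1% DMSO on each plate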
# Procedure, shortened: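 Test system – primary HUVEC, no more than 12 passages · Dosing – one dose, 10 µM final, 0.1% DMSO · Times – 72 h treatment at 37 °C · Measured by – ATP-based CellTiter-Glo luminescent read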
# [5] = growth inhibitors of H69AR lung tumor, primary screen, human, duplicate replicates (AID 580;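 active = viability at or under a set limit in both replicates, limit being median viability minus 3 SD, cut at about 48% in these data, passing the limit was not always enough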;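 note: 100% = mean luminescence of untreated wells and 0% = no signal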); settings: H69AR lung tumor cells viability, ATP luminescence, 72 h; at 10 µM; stronger effect = lower value
# [6] = reversal of MRP1-mediated doxorubicin resistance, pilot screen, H69AR cells, doxorubicin co-treatment (AID 601;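 active = viability loss from added drug above about 55%, and viability with drug at most 40%, in both replicates, limit read from the data, passing the limit was not always enough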); settings: CellTiter-Glo, 72 h, at 10 µM; for differential viability (reversal): stronger effect = higher value
# [7] = 384-well plate pilot, post-Golgi transport modulator project, inhibition of yeast transport mutant growth (AID 636; in the data active = inhibition above about 31%); settings: absorbance 615 nm, about 18 h, stronger effect = higher value
# [8] = growth suppression of yeast trafficking mutant, preliminary HTS, modulators of trafficking downstream of Golgi apparatus project, 1536-format plate, OD 615 nm (AID 637; in the data active = inhibition above about 30%); settings: yeast transport mutant growth, absorbance 615 nm, 18 h; stronger effect = higher value
# [9] = H69AR cells + 2 uM doxorubicin, measured here: viability with 2 uM doxorubicin, stronger effect = lower value
# [10] = H69AR cells, compound alone cytotoxicity
SMILES,viability [1] [%],Her2 level [2],viability [3],viability [4],viability [5],differential viability (reversal) ([6]; H69AR cells + 2 uM doxorubicin),"viability [6, 9] [%]","viability [6, 10] [%]",inhibition [7],inhibition [8]
CC(=O)Nc1ccc(S(=O)(=O)Nc2nc3n(n2)C(c2ccccc2)CC(=O)N3)cc1 (stereo not given),99.5,83.5% (inactive),99.5% (inactive),102% (inactive),107% (inactive),6.67% (inactive),99.9,107,-7.7% (inactive),-0.32% (inactive)
COc1ccccc1-c1nnc2sc(-c3ccc(N(C)C)cc3)nn12,79.5,64% (inactive),79.5% (inactive),34.5% (inactive),23.9% (active),-15.2% (inactive),39.1,23.9,-1.05% (inactive),1.09% (inactive)
c1ccc(Cc2ccc(OCCn3cncn3)cc2)cc1,84,108% (inactive),84% (inactive),98.6% (inactive),95% (inactive),14.6% (inactive),80.4,95,-3.92% (inactive),-7.38% (inactive)
CC1CCN(C(=O)CSc2nc3ccccc3[nH]2)CC1,82,99.5% (inactive),82% (inactive),91.8% (inactive),109% (inactive),14.7% (inactive),94.6,109,0.26% (inactive),6% (inactive)
COc1cc2c(=O)n(Cc3ccccc3)c(=O)n(CC(=O)NCc3ccco3)c2cc1OC,126,83% (inactive),126% (inactive),95.4% (inactive),86.2% (inactive),-0.76% (inactive),87,86.2,-8% (inactive),-3.65% (inactive)
O=C(O)C1CC=CCC1C(=O)NCc1ccccc1 (stereo not given),106,87% (inactive),106% (inactive),91.1% (inactive),92.2% (inactive),-3.77% (inactive),96,92.2,-4.4% (inactive),-2.38% (inactive)
COC(=O)c1ccc(NC(=O)C(C)N2C(=O)c3ccccc3C2=O)cc1 (stereo not given),109,94% (inactive),109% (inactive),108% (inactive),108% (inactive),14.8% (inactive),92.8,108,0.41% (inactive),-3.65% (inactive)
COc1ccc(C(=O)Nc2cccc(-c3nc4ncccc4o3)c2C)cc1OC,99,122% (inactive),99% (inactive),81.8% (inactive),92.8% (inactive),1.52% (inactive),91.2,92.8,3.42% (inactive),-3.97% (inactive)
O=C(CCSc1nccn1Cc1ccccc1)N1CCOCC1,107,111% (inactive),107% (inactive),103% (inactive),97% (inactive),11.1% (inactive),86,97,-6.13% (inactive),-0.65% (inactive)
CCCCCc1c(O)nc(SCC(=O)NCC2CCCO2)[nH]c1=O (stereo not given),96,110% (inactive),96% (inactive),96.9% (inactive),105% (inactive),12.2% (inactive),93,105,0% (inactive),-3.81% (inactive)
COC(=O)c1cccc(NC(=O)Cc2coc3cc(OC)ccc23)c1,102,96.5% (inactive),102% (inactive),87.1% (inactive),94.2% (inactive),15.6% (inactive),78.6,94.2,3.51% (inactive),-6.19% (inactive)
COc1ccc2[nH]c(=O)c(CN(C(=O)c3cccnc3)c3ccccc3OC)cc2c1,104,97% (inactive),104% (inactive),90.8% (inactive),89.1% (inactive),-2.19% (inactive),91.3,89.1,-6% (inactive),-0.16% (inactive)
COc1ccc(CC(=O)OCC(=O)NC(=O)NC2CCCCC2)cc1,96.5,94% (inactive),96.5% (inactive),100% (inactive),92.4% (inactive),-0.595% (inactive),93,92.4,-5.13% (inactive),-0.73% (inactive)
O=C(OC1CCOC1=O)c1ccc(S(=O)(=O)N2CCCCCC2)cc1 (stereo not given),95.5,113% (inactive),95.5% (inactive),95.3% (inactive),106% (inactive),12.5% (inactive),93.6,106,0.26% (inactive),1.83% (inactive)
Cc1cc2c(cc1C)-c1nnnn1C(C)(C)C2,110,97.5% (inactive),110% (inactive),101% (inactive),91.9% (inactive),4.78% (inactive),87.1,91.9,-9.07% (inactive),-5.24% (inactive)
CC(=O)c1ccc(NC2OC(C)C(O)C(O)C2O)cc1 (stereo not given),121,112% (inactive),121% (inactive),100% (inactive),91.3% (inactive),1.54% (inactive),89.8,91.3,2.24% (inactive),-6.67% (inactive)
O=C1CC(c2cccc(Cl)c2)CC(O)=C1C=NCCCO (stereo not given),102,90.5% (inactive),102% (inactive),83.7% (inactive),103% (inactive),4.62% (inactive),98.1,103,-6.27% (inactive),-0.33% (inactive)
O=C(OCC(=O)c1cccs1)C1=COCCO1,89,102% (inactive),89% (inactive),91.6% (inactive),89.1% (inactive),1.52% (inactive),87.6,89.1,-0.38% (inactive),-1% (inactive)
CCC(=O)Nc1c(C#N)c2nc3ccccc3nc2n1-c1ccccc1C,95,82.5% (inactive),95% (inactive),99.2% (inactive),87.5% (inactive),-3.52% (inactive),91,87.5,-5.2% (inactive),8.85% (inactive)
Cc1nc(SCc2ccc(Br)cc2)[nH]c(=O)c1C,83.5,85.5% (inactive),83.5% (inactive),60.7% (inactive),92.1% (inactive),9.71% (inactive),82.4,92.1,-5.14% (inactive),0.82% (inactive)
O=S(=O)(c1ccc(Br)s1)N1CCCCC1,96.5,97.5% (inactive),96.5% (inactive),89.5% (inactive),94% (inactive),2.88% (inactive),91.1,94,-1.32% (inactive),-2.13% (inactive)
CCCOc1ccc(-c2nnn(CC(=O)Nc3cccc(C(=O)OC)c3)n2)cc1,100,98% (inactive),100% (inactive),64.3% (inactive),48% (active),-5.98% (inactive),54,48,1.87% (inactive),21.1% (inactive)
O=C(NCCCN1CCOCC1)C1CC(=O)N(CCc2ccccc2)C1 (stereo not given),104,89% (inactive),104% (inactive),84.1% (inactive),94.8% (inactive),7.94% (inactive),86.9,94.8,-3.68% (inactive),-1.29% (inactive)
O=C(c1ccc(-c2cccc(C(F)(F)F)c2)o1)N1CCOCC1,95.5,118% (inactive),95.5% (inactive),72.8% (inactive),92.7% (inactive),16.1% (inactive),76.6,92.7,-4.8% (inactive),-2.58% (inactive)
CCC(=O)Nc1c2c(nn1-c1ccccc1C)CSC2,86.5,89.5% (inactive),86.5% (inactive),104% (inactive),102% (inactive),12.8% (inactive),89.4,102,-4.42% (inactive),-3.65% (inactive)
COc1ccc2c(c1)n([O-])c1c([n+]2=O)CCC1,110,91.5% (inactive),110% (inactive),109% (inactive),100% (inactive),-6% (inactive),106,100,-1.18% (inactive),-4.55% (inactive)
CCOc1ccc2[nH]c(=O)c(C(c3nnnn3CC3CCCO3)N3CCc4ccccc4C3)cc2c1 (stereo not given),97,82.5% (inactive),97% (inactive),81.1% (inactive),85.8% (inactive),36.5% (inactive),49.2,85.8,-4.93% (inactive),2.62% (inactive)
CCN(CC)S(=O)(=O)c1ccc2c(c1)nc(SCC(=O)NC1CC1)n2-c1ccccc1OC,92.5,86.5% (inactive),92.5% (inactive),67.8% (inactive),91.3% (inactive),14.2% (inactive),77.1,91.3,-5.81% (inactive),3.65% (inactive)

# Source: PubChem BioAssay
